{"source": "ChEMBL document CHEMBL3272327", "about": "“Hypocholesterolemic activity of 1,3-bis(substituted phenoxy)-2-propanones” (J Med Chem, 1976)", "key": {"Rattus norvegicus [1]": {"system": "Rattus norvegicus", "experiment": "Hypocholesterolemic activity in rat assessed as [14C]cholesterol level in feces at 10 mg/kg/day administered for 1 week measured after 22 hrs on day 7 by scintillation counting analysis (reference value: 15.50 +/- 5.24%)", "format": "functional", "summary_of_the_method": "(§1)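 Male rats were dosed orally for 1 week (10 mg/kg/day) or with 1% CMC. On day 7 they received 5 μCi [4-14C]cholesterol orally and were killed after 22 hr. Organs were homogenized (10% in water); 0.1-cc aliquots of homogenate, urine, blood or feces were digested with Protosol. Samples were counted in toluene/Triton X-100 (2:1) scintillant with 0.4% PPO and 0.01% POPOP. Results are % of dose per tissue, N = 6.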"}, "Rattus norvegicus [2]": {"system": "Rattus norvegicus", "experiment": "Effect on vesicular gland weight in rat at 10 mg/kg/day administered for 16 days measured 24 hrs after last drug dosage relative to total body weight (reference value: 0.10 to 0.11%)", "format": "ADME, organism-based", "details": "in vivo"}, "Rattus norvegicus [3]": {"system": "Rattus norvegicus", "experiment": "Effect on testes weight in rat at 10 mg/kg/day administered for 16 days measured 24 hrs after last drug dosage relative to total body weight (reference value: 1.08 to 1.10%)", "format": "ADME, organism-based, Testis", "details": "in vivo"}, "Rattus norvegicus [4]": {"system": "Rattus norvegicus", "experiment": "Effect on body weight in rat at 10 mg/kg/day administered for 16 days measured on day 7 (reference value: 173 +/- 12 gms)", "format": "ADME, organism-based", "details": "in vivo, 384 h", "summary_of_the_method": "(§2)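 Male Sprague-Dawley rats with chow and water ad libitum. Compound suspended in 1% CMC-water and given orally by intubation needle at 11:00 a.m., 1, 5, 10 or 50 mg/kg/day, for 16 days. Body weight (g) recorded on days 0, 7 and 16. N = 8.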"}, "Rattus norvegicus [5]": {"system": "Rattus norvegicus", "experiment": "Effect on spleen weight in rat at 50 mg/kg/day administered for 16 days measured 24 hrs after last drug dosage relative to total body weight (reference value: 0.55 +/- 0.12%)", "format": "ADME, organism-based", "details": "in vivo"}, "Rattus norvegicus [6]": {"system": "Rattus norvegicus", "experiment": "Effect on body weight in rat at 50 mg/kg/day administered for 16 days measured on day 7 (reference value: 173 +/- 12 gms)", "format": "ADME, organism-based", "details": "in vivo, 384 h", "summary_of_the_method": "as §2"}, "Rattus norvegicus [7]": {"system": "Rattus norvegicus", "experiment": "Effect on food intake in rat at 5 mg/kg/day measured during second week (reference value: 23.4 +/- 1.8 gms)", "format": "ADME, organism-based", "details": "in vivo", "summary_of_the_method": "(§3)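 Male rats dosed orally at 1, 5, 10 or 50 mg/kg/day in 1% CMC. Average food intake in grams per rat per week measured over a 2-week period, first and second weeks reported separately. N = 8, Student's t test against the 1% CMC control.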"}, "Rattus norvegicus [8]": {"system": "Rattus norvegicus", "experiment": "Hypocholesterolemic activity in rat assessed as serum glycerol level at 10 mg/kg/day administered for 14 days (reference value: 100 +/- 39%)", "format": "functional"}, "Rattus norvegicus [9]": {"system": "Rattus norvegicus", "experiment": "Hypocholesterolemic activity in rat assessed as [14C]palmitic acid level in urine at 10 mg/kg/day administered for 1 week measured after 22 hrs on day 7 by scintillation counting analysis (reference value: 3.31 +/- 1.37%)", "format": "functional", "summary_of_the_method": "(§4)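 Male Sprague-Dawley rats on lab chow dosed orally once daily for 1 week at 10 mg/kg/day, suspended in 1% CMC, or given vehicle alone. On day 7, 5 μCi [1-14C]palmitic acid given orally. Killed after 22 hr; organs made into 10% water homogenates. Aliquots of 0.1 cc of homogenate, urine, blood or feces were digested and scintillation counted. Output is % of dose per tissue, N = 6.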"}, "Rattus norvegicus [10]": {"system": "Rattus norvegicus", "experiment": "Effect on vesicular gland weight in rat at 1 mg/kg/day administered for 16 days measured 24 hrs after last drug dosage relative to total body weight (reference value: 0.10 +/- 0.04%)", "format": "ADME, organism-based", "details": "in vivo"}, "Rattus norvegicus [11]": {"system": "Rattus norvegicus", "experiment": "Hypocholesterolemic activity in Sprague-Dawley rat assessed as serum cholesterol level at 10 mg/kg/day, po administered via intubation measured on day 16 by Liebermann-Burchard reaction (reference value: 100%)", "format": "functional"}, "Rattus norvegicus [12]": {"system": "Rattus norvegicus", "experiment": "Hypocholesterolemic activity in rat assessed as [14C]cholesterol level in kidney at 10 mg/kg/day administered for 1 week measured after 22 hrs on day 7 by scintillation counting analysis (reference value: 0.69 +/- 0.27%)", "format": "functional", "summary_of_the_method": "as §1"}, "Rattus norvegicus [13]": {"system": "Rattus norvegicus", "experiment": "Effect on body weight in rat at 5 mg/kg/day administered for 16 days measured on day 16 (reference value: 233 +/- 16 gms)", "format": "ADME, organism-based", "details": "in vivo, 384 h", "summary_of_the_method": "as §2"}, "Rattus norvegicus [14]": {"system": "Rattus norvegicus", "experiment": "Effect on heart weight in rat at 1 mg/kg/day administered for 16 days measured 24 hrs after last drug dosage relative to total body weight (reference value: 0.37 +/- 0.04%)", "format": "ADME, organism-based", "details": "in vivo"}, "Rattus norvegicus [15]": {"system": "Rattus norvegicus", "experiment": "Effect on vesicular gland weight in rat at 5 mg/kg/day administered for 16 days measured 24 hrs after last drug dosage relative to total body weight (reference value: 0.10 +/- 0.04%)", "format": "ADME, organism-based", "details": "in vivo"}, "Rattus norvegicus [16]": {"system": "Rattus norvegicus", "experiment": "Effect on vas deferens and epididymis weight in rat at 1 mg/kg/day administered for 16 days measured 24 hrs after last drug dosage relative to total body weight (reference value: 0.22 +/- 0.04%)", "format": "ADME, organism-based", "details": "in vivo"}, "Rattus norvegicus [17]": {"system": "Rattus norvegicus", "experiment": "Hypocholesterolemic activity in rat assessed as [14C]palmitic acid level in chyme at 10 mg/kg/day administered for 1 week measured after 22 hrs on day 7 by scintillation counting analysis (reference value: 0.41+/- 0.17%)", "format": "functional", "summary_of_the_method": "as §4"}, "Rattus norvegicus [18]": {"system": "Rattus norvegicus", "experiment": "Effect on kidney weight in rat at 50 mg/kg/day administered for 16 days measured 24 hrs after last drug dosage relative to total body weight (reference value: 0.92 +/- 0.04%)", "format": "ADME, organism-based", "details": "in vivo"}, "Rattus norvegicus [19]": {"system": "Rattus norvegicus", "experiment": "Effect on liver weight in rat at 1 mg/kg/day administered for 16 days measured 24 hrs after last drug dosage relative to total body weight (reference value: 4.22 +/- 0.29%)", "format": "ADME, organism-based", "details": "in vivo"}, "Rattus norvegicus [20]": {"system": "Rattus norvegicus", "experiment": "Effect on food intake in rat at 1 mg/kg/day measured during second week (reference value: 23.4 +/- 1.8 gms)", "format": "ADME, organism-based", "details": "in vivo", "summary_of_the_method": "as §3"}, "Rattus norvegicus [21]": {"system": "Rattus norvegicus", "experiment": "Hypocholesterolemic activity in rat assessed as [14C]cholesterol level in spleen at 10 mg/kg/day administered for 1 week measured after 22 hrs on day 7 by scintillation counting analysis (reference value: 1.41 +/- 1.01%)", "format": "functional", "summary_of_the_method": "as §1"}, "Rattus norvegicus [22]": {"system": "Rattus norvegicus", "experiment": "Effect on testes weight in rat at 5 mg/kg/day administered for 16 days measured 24 hrs after last drug dosage relative to total body weight (reference value: 1.08 +/- 0.08%)", "format": "ADME, organism-based, Testis", "details": "in vivo"}, "Rattus norvegicus [23]": {"system": "Rattus norvegicus", "experiment": "Hypocholesterolemic activity in rat assessed as [14C]cholesterol level in large intestine at 10 mg/kg/day administered for 1 week measured after 22 hrs on day 7 by scintillation counting analysis (reference value: 19.12 +/- 5.62%)", "format": "functional", "summary_of_the_method": "as §1"}, "Rattus norvegicus [24]": {"system": "Rattus norvegicus", "experiment": "Hypocholesterolemic activity in rat assessed as [14C]palmitic acid level in spleen at 10 mg/kg/day administered for 1 week measured after 22 hrs on day 7 by scintillation counting analysis (reference value: 0.46 +/- 0.24%)", "format": "functional", "summary_of_the_method": "as §4"}, "Rattus norvegicus [25]": {"system": "Rattus norvegicus", "experiment": "Hypocholesterolemic activity in rat assessed as [14C]palmitic acid level in heart at 10 mg/kg/day administered for 1 week measured after 22 hrs on day 7 by scintillation counting analysis (reference value: 0.23 +/- 0.10%)", "format": "functional", "summary_of_the_method": "as §4"}, "Rattus norvegicus [26]": {"system": "Rattus norvegicus", "experiment": "Effect on food intake in rat at 10 mg/kg/day measured during second week (reference value: 23.4 +/- 1.8 gms)", "format": "ADME, organism-based", "details": "in vivo", "summary_of_the_method": "as §3"}, "Rattus norvegicus [27]": {"system": "Rattus norvegicus", "experiment": "Hypocholesterolemic activity in Sprague-Dawley rat assessed as serum cholesterol level at 1 mg/kg/day, po administered via intubation measured on day 4 by Liebermann-Burchard reaction (reference value: 100 +/- 7%)", "format": "functional"}, "Rattus norvegicus [28]": {"system": "Rattus norvegicus", "experiment": "Hypocholesterolemic activity in Sprague-Dawley rat assessed as serum cholesterol level at 1 mg/kg/day, po administered via intubation measured on day 10 by Liebermann-Burchard reaction (reference value: 100 +/- 7%)", "format": "functional"}}}
{"smiles": "Cc1ccc(OCC(=O)COc2ccc(C)cc2)cc1", "values": [{"measurement": "Activity", "setting": "Rattus norvegicus [1]", "value": 22.1, "unit": "%"}, {"measurement": "Activity", "setting": "Rattus norvegicus [2]", "value": 0.11, "unit": "%"}, {"measurement": "Activity", "setting": "Rattus norvegicus [3]", "value": 1.13, "unit": "%"}, {"measurement": "Activity", "setting": "Rattus norvegicus [4]", "value": 164, "unit": "g"}, {"measurement": "Activity", "setting": "Rattus norvegicus [5]", "value": 0.4, "unit": "%"}, {"measurement": "Activity", "setting": "Rattus norvegicus [6]", "value": 171, "unit": "g"}, {"measurement": "Activity", "setting": "Rattus norvegicus [7]", "value": 28.8, "unit": "g"}, {"measurement": "Activity", "setting": "Rattus norvegicus [8]", "value": 24, "unit": "%"}, {"measurement": "Activity", "setting": "Rattus norvegicus [9]", "value": 1.82, "unit": "%"}, {"measurement": "Activity", "setting": "Rattus norvegicus [10]", "value": 0.19, "unit": "%"}, {"measurement": "Activity", "setting": "Rattus norvegicus [11]", "value": 58, "unit": "%"}, {"measurement": "Activity", "setting": "Rattus norvegicus [12]", "value": 1.29, "unit": "%"}, {"measurement": "Activity", "setting": "Rattus norvegicus [13]", "value": 241, "unit": "g"}, {"measurement": "Activity", "setting": "Rattus norvegicus [14]", "value": 0.38, "unit": "%"}, {"measurement": "Activity", "setting": "Rattus norvegicus [15]", "value": 0.13, "unit": "%"}, {"measurement": "Activity", "setting": "Rattus norvegicus [16]", "value": 0.23, "unit": "%"}, {"measurement": "Activity", "setting": "Rattus norvegicus [17]", "value": 2, "unit": "%"}, {"measurement": "Activity", "setting": "Rattus norvegicus [18]", "value": 0.88, "unit": "%"}, {"measurement": "Activity", "setting": "Rattus norvegicus [19]", "value": 4, "unit": "%"}, {"measurement": "Activity", "setting": "Rattus norvegicus [20]", "value": 29.2, "unit": "g"}, {"measurement": "Activity", "setting": "Rattus norvegicus [21]", "value": 1.86, "unit": "%"}, {"measurement": "Activity", "setting": "Rattus norvegicus [22]", "value": 1.03, "unit": "%"}, {"measurement": "Activity", "setting": "Rattus norvegicus [23]", "value": 12.84, "unit": "%"}, {"measurement": "Activity", "setting": "Rattus norvegicus [24]", "value": 0.37, "unit": "%"}, {"measurement": "Activity", "setting": "Rattus norvegicus [25]", "value": 0.26, "unit": "%"}, {"measurement": "Activity", "setting": "Rattus norvegicus [26]", "value": 28.6, "unit": "g"}, {"measurement": "Activity", "setting": "Rattus norvegicus [27]", "value": 75, "unit": "%"}, {"measurement": "Activity", "setting": "Rattus norvegicus [28]", "value": 71, "unit": "%"}]}
